Results from ChEMBL document CHEMBL1152782, “Rational modification of a candidate cancer drug for use against Chagas disease” (J Med Chem, 2009).
Calls of active or inactive are those of the source. The calls are words filed in the database; no cut-off is given here.

Key:
[1] = Inhibition of rat recombinant protein farnesyltransferase expressed in Sf9 cells by [3H]-scintillation proximity assay
Trypanosoma cruzi [2] = experiment: Antitrypanosomal activity against Trypanosoma cruzi Tulahuen amastigotes expressing beta-galactosidase in mouse 3T3 fibroblast after 7 days by […]; type: functional, organism-based; details: 168 h
Cytochrome P450 3A4 = Cytochrome P450 3A4 (Homo sapiens, UniProt P08684); experiment: Inhibition of human recombinant CYP3A4; type: ADME
[3] = Ratio of IC50 for rat recombinant protein farnesyltransferase to EC50 for Trypanosoma cruzi Tulahuen expressing beta-galactosidase
[4] = target: Sterol 14-alpha demethylase (Trypanosoma cruzi (strain CL Brener)) (UniProt Q7Z1V1); experiment: Inhibition of Trypanosoma cruzi recombinant sterol 14-alpha-demethylase assessed as drug/enzyme molar ratio required to produce 50 percent decrease in turnover number
[5] = target: T1, Lanosterol 14-alpha demethylase (Homo sapiens, UniProt Q16850); experiment: Inhibition of human sterol 14-alpha-demethylase assessed as drug/enzyme molar ratio required to produce 50 percent decrease in turnover number
T1 sequence (Q16850 whole entry): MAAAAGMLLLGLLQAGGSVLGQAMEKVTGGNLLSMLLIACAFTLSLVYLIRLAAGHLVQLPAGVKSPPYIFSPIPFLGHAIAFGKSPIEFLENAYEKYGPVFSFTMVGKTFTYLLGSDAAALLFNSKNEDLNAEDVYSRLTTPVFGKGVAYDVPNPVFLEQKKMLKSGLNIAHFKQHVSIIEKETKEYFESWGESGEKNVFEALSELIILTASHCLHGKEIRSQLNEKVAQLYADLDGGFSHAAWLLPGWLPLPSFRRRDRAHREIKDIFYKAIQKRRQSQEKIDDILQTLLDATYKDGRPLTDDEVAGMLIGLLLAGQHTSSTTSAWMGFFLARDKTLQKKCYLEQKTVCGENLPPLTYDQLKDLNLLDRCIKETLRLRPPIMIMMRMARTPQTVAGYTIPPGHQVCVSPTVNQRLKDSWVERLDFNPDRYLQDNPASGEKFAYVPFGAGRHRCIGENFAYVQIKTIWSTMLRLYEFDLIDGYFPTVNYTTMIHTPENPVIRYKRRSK

[6] = Cmax in BALB/c mouse at 50 mg/kg, po; type: ADME, organism-based; parameters: dose 50 mg/kg, route oral; details: in vivo
Procedure, shortened: (§1)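 Single oral gavage dose of 50 mg/kg, suspended at 10 mg/ml in 20% (w/v) hydroxypropyl beta-cyclodextrin, to uninfected female BALB/c mice (7–8 weeks, ~20 g); timed tail blood, plasma extracted with acetonitrile using an internal standard, quantified by reversed-phase LC-MS (electrospray ion trap); three mice averaged.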

[7] = Elimination half life in BALB/c mouse at 50 mg/kg, po; type: ADME, organism-based; parameters: dose 50 mg/kg, route oral; details: in vivo, read-out: beta t1/2 (converted); procedure, shortened: as §1
Trypanosoma cruzi [8] = experiment: (§2) Antitrypanosomal activity against Trypanosoma cruzi Tulahuen trypomastigotes infected in BALB/c mouse assessed as suppression of parasitemia at 100 mg/kg, po twice a day after 7 days of infection for 8 to 13 days and 50 mg/kg, po for 14 to 27 days measured weekly for 8 weeks by microscopy; type: functional, organism-based
Procedure, shortened: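 Female BALB/c mice, 7–8 weeks old, infected s.c. with 5×10^3 Tulahuen trypomastigotes; parasitemic by day 7. From day 8, groups of 5–6 were gavaged 100 mg/kg twice daily (days 8–13), then 50 mg/kg twice daily (days 14–27), in 20% w/v hydroxypropyl-β-cyclodextrin. Parasitemia read in 5 μL tail blood over 50 high-power fields. Day-103 cardiac blood cultured at 28 °C, checked weekly for 8 weeks.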

Trypanosoma cruzi [9] = experiment: Antitrypanosomal activity against Trypanosoma cruzi Tulahuen trypomastigotes infected in BALB/c mouse assessed as suppression of parasitemia at 100 mg/kg, po after 7 days of infection for 8 to 27 days measured weekly for 8 weeks by microscopy; type: functional, organism-based; parameters: dose 100 mg/kg
Procedure, shortened: (§3)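 Female BALB/c mice (7–8 weeks) infected subcutaneously with 5×10^3 Tulahuen trypomastigotes; oral gavage from day 8, groups of 5–6, for 20 days. Benznidazole 100 mg/kg once daily days 8–27; test agents 100 mg/kg twice daily days 8–13 then 50 mg/kg twice daily days 14–27; vehicle 20% hydroxypropyl beta-cyclodextrin twice daily. Parasitemia counted in 5 μL tail blood over 50 high-powered fields.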

Mus musculus = experiment: Toxicity in BALB/c mouse at 50 mg/kg, po administered twice a day; type: organism-based; parameters: dose 50 mg/kg, route oral; details: in vivo
Procedure, shortened: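 Infected female BALB/c mice given oral gavage in 20% hydroxypropyl beta-cyclodextrin, 100 mg/kg twice daily days 8–13 then 50 mg/kg twice daily days 14–27; monitored for weight loss and adverse effects.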

Trypanosoma cruzi [10] = experiment: as §2, with “parasitemia in blood culture” for “parasitemia”, “after 100 days” for “weekly for 8 weeks”; type: functional, organism-based; procedure, shortened: as §3
[11] = Terminal half life in po dosed human administered twice a day; type: ADME, organism-based; details: in vivo, read-out: beta t1/2 (converted)

Chain of Sterol 14-alpha demethylase (Trypanosoma cruzi (strain CL Brener)) (Q7Z1V1 whole entry, looked up): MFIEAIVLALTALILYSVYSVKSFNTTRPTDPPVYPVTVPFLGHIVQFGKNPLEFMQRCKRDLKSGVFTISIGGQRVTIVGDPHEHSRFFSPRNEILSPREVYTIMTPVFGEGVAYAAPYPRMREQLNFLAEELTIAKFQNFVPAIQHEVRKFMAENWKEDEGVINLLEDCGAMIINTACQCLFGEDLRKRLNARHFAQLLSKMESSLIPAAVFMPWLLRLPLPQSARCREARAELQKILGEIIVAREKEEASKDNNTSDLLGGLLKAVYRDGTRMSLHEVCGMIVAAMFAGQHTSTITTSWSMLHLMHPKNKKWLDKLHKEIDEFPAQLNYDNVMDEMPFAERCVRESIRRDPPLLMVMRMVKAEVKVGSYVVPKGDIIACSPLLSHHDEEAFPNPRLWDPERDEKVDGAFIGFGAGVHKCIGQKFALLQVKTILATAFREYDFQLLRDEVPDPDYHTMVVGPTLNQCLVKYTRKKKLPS
Chain of Cytochrome P450 3A4 (P08684 whole entry): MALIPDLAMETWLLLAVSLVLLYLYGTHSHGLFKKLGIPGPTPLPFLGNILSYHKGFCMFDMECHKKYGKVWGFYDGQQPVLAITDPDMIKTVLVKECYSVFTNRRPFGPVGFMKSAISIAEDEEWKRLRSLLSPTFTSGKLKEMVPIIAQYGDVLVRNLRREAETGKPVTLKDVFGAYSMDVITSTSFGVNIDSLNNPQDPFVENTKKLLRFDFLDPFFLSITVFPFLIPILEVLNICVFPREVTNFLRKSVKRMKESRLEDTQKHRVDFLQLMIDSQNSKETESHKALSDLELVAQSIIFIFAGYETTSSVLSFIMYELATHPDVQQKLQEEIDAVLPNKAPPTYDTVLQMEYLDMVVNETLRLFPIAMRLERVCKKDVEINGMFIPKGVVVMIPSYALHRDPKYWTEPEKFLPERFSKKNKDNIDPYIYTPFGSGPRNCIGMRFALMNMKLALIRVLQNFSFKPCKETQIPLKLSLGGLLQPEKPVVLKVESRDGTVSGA

Cc1ccccc1-c1cc(=O)n(C)c2ccc([C@](N)(c3ccc(Cl)cc3)c3cncn3C)cc12 (racemic)
IC50 [1]: 300 nM
EC50 (Trypanosoma cruzi [2]): 23 nM
IC50 (Cytochrome P450 3A4): 1350 nM
Ratio IC50/EC50 [3]: 13

CC[C@@H]([C@H](C)O)n1ncn(-c2ccc(N3CCN(c4ccc(OC[C@@H]5CO[C@@](Cn6cncn6)(c6ccc(F)cc6F)C5)cc4)CC3)cc2)c1=O [POSACONAZOLE]
EC50 (Trypanosoma cruzi [2]): 0.3 nM

Cc1c(Cl)cccc1-c1cc(=O)n(C)c2ccc([C@](N)(c3ccc(Cl)cc3)c3cncn3C)cc12 (racemic)
IC50 [1]: 294 nM
Activity [4]: 0.65
EC50 (Trypanosoma cruzi [2]): 21 nM
IC50 (Cytochrome P450 3A4): 1300 nM
Activity [5]: > 100
Ratio IC50/EC50 [3]: 14

Cn1cncc1[C@@](N)(c1ccc(Cl)cc1)c1ccc2c(c1)c(-c1ccccc1)cc(=O)n2C
IC50 [1]: 4 nM
EC50 (Trypanosoma cruzi [2]): 12 nM
Ratio IC50/EC50 [3]: 0.3

Cn1cncc1[C@](N)(c1ccc(Cl)cc1)c1ccc2c(c1)c(-c1cccc(Cl)c1)cc(=O)n2C [(S)-TIPIFARNIB]
Activity [4]: 0.74
Activity [5]: > 100

Cc1cc([C@@](N)(c2ccc3c(c2)c(-c2cccc(Cl)c2)cc(=O)n3C)c2cncn2C)ccc1Cl (racemic)
IC50 [1]: 13 nM
EC50 (Trypanosoma cruzi [2]): 23 nM
Ratio IC50/EC50 [3]: 0.6

Cn1cncc1[C@@](N)(c1ccc(Cl)cc1)c1ccc2c(c1)c(-c1cccc3ccccc13)cc(=O)n2C (racemic)
IC50 [1]: 485 nM
Activity [4]: 0.85
EC50 (Trypanosoma cruzi [2]): 22 nM
Activity [5]: > 100

CO[C@](c1ccc(Cl)cc1)(c1ccc2c(c1)c(-c1cccc(Cl)c1C)cc(=O)n2C)c1cncn1C (racemic)
IC50 [1]: > 5000 nM
Activity [4]: 0.62
Cmax [6]: 5 µM
half-life [7]: 4 h
EC50 (Trypanosoma cruzi [2]): 0.6 nM
IC50 (Cytochrome P450 3A4): 870 nM
Activity (Trypanosoma cruzi [8]): Active
Activity (Trypanosoma cruzi [9]): Active
Activity (Mus musculus): Non-toxic
Activity [5]: 48
Ratio IC50/EC50 [3]: > 8300
Activity (Trypanosoma cruzi [10]): Active

Cn1cncc1[C@@](N)(c1ccc2ccccc2c1)c1ccc2c(c1)c(-c1cccc(Cl)c1)cc(=O)n2C
IC50 [1]: 17 nM
EC50 (Trypanosoma cruzi [2]): 45 nM
Ratio IC50/EC50 [3]: 0.4

CC(=O)N1CCN(c2ccc(OCC3COC(Cn4ccnc4)(c4ccc(Cl)cc4Cl)O3)cc2)CC1 (configuration not stated) [KETOCONAZOLE]
Activity [4]: 0.75
EC50 (Trypanosoma cruzi [2]): 0.3 nM
Activity [5]: 2.3

Cn1cncc1[C@@](N)(c1ccc(Cl)cc1)c1ccc2c(c1)c(-c1cccc(Cl)c1)cc(=O)n2C [TIPIFARNIB]
IC50 [1]: 0.7 nM
Activity [4]: 0.48
EC50 (Trypanosoma cruzi [2]): 4 nM
Activity (Trypanosoma cruzi [8]): inactive
half-life [11]: 16 h
Activity [5]: > 100
